Experimental data collected from several papers.
Target: Serine/threonine-protein kinase SIK3 (SIK3, Homo sapiens, UniProt Q9Y2K2)

`O=C(NCC1CCOCC1)c1n[nH]cc1NC(=O)c1c(F)cccc1F` gave a remaining binding of 88% (binding, competition with immobilised ligand; 1 µM).
For `O=C(NCCCN1CCOCC1)c1ccc(Nc2nccc(-c3cc4ccccc4s3)n2)cc1`, the remaining binding was 95% (binding, competition with immobilised ligand; 1 µM).
With `F[C@@H]1CCN(c2nccc(-c3cnn4ncccc34)n2)C1` the remaining binding was 74% (binding; 1 µM).
With `O=C(c1ccc(Nc2ncc(Cl)c(-c3ccc(Cl)s3)n2)cc1)N1CCC(N2CCCC2)CC1` the remaining binding was 84% (binding, competition with immobilised ligand; 1 µM).
`CN(C)C(=O)Cn1cc(-c2nc(C3(c4ccc(-c5cnc(N)nc5)cc4)CC3)no2)cn1` has a remaining binding of 100% (cell-free assay, competition with immobilised ligand; 1 µM).
`CN(c1nccc(-c2cnn3ncccc23)n1)C1CC1` gave a remaining binding of 100% (binding; 1 µM).
The remaining binding of `CCC(=O)N[C@@H]1CC[C@H](C(=O)N(C)c2ccc(-c3nc4ccccc4o3)cc2)C1` is reported as 100% (cell-free assay, competition with immobilised ligand; 1 µM).
`CC1CCCN1c1nccc(-c2cnn3ncccc23)n1` (centres unmarked) gave a remaining binding of 94% (binding; 1 µM).
`Nc1ncc2c(n1)-c1c([nH]c3ccc(C#CC4CC4)cc13)CCCC2` gave a remaining binding of 100% (binding, competition with immobilised ligand; 1 µM).
For `CN(C)CC#Cc1ccc(OCCCc2sc(N3CCc4cccc(C(=O)Nc5nc6ccccc6s5)c4C3)nc2C(=O)O)c(F)c1`, the remaining binding was 77% (cell-free assay, competition with immobilised ligand; 1 µM).
For `C[C@H]1CCN(c2nccc(-c3cnn4ncccc34)n2)C1`, the remaining binding was 66% (binding; 1 µM).
The remaining binding of `O=C(c1ccc(Nc2ncc(Cl)c(-c3cc4ccccc4s3)n2)cc1)N1CCC(N2CCCC2)CC1` is reported as 98% (binding, competition with immobilised ligand; 1 µM).
The remaining binding of `N[C@@H]1CCN(c2nccc(-c3cnn4ncccc34)n2)C1` is reported as 100% (binding; 1 µM).
The remaining binding of `CNC(=O)[C@@H]1CC[C@@H](n2c(-c3ccc4cnccc4c3)nc3ccc(C(=O)NCc4cccc(C(N)=O)c4)cc32)C1` is reported as 88% (binding, competition with immobilised ligand; 1 µM).
For `CC(=O)Nc1c(C(C)=O)c(=O)n(C)c2nc(-c3ccc(Cl)cc3Cl)c(-c3ccc(Cl)cc3)cc12`, the remaining binding was 100% (cell-free assay, competition with immobilised ligand; 1 µM).
With `FC(F)(F)Oc1cccc(-c2cnc3ccc(-c4ccncc4)nn23)c1` the remaining binding was 66% (cell-free assay, competition with immobilised ligand; 5 µM).
The remaining binding of `CCCCN(CCCC)C(=O)CN1C[C@H](c2cc(OC)c3c(c2)OCO3)[C@@H](C(=O)O)[C@@H]1CC(C)(C)CCC` is reported as 60.5% (cell-free assay, competition with immobilised ligand; 1 µM).
`COc1ccnn2ncc(-c3ccnc(N(C)C)n3)c12` has a remaining binding of 78% (binding; 1 µM).
The remaining binding of `C[C@H](c1ccc(F)cc1)N(Cc1cccc(C(=O)O)c1)C(=O)c1cnc2ccccc2c1` is reported as 80% (cell-free assay, competition with immobilised ligand; 1 µM).
The remaining binding of `CCN1CCN(Cc2ccc(C(=O)Nc3ccc(C)c(Oc4ccc5c(c4)CC(=O)N5)c3)cc2C(F)(F)F)CC1` is reported as 100% (binding, competition with immobilised ligand; 1 µM).
